Test results from ChEMBL document CHEMBL1142294, “Design and synthesis of benzo-lipoxin A4 analogs with enhanced stability and potent anti-inflammatory properties” (Bioorg Med Chem Lett, 2008).

Columns and labels:
[1] = Stability assessed as rate of NADH formation in presence of eicosanoid oxido-reductase; format: ADME
How it was run: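 Compound at ~15 μM incubated with 50 ng recombinant eicosanoid oxido-reductase in 0.1 M Tris–HCl pH 9.0 with 1 mM NAD⁺, 37 °C, 25 min, while NADH formation was monitored. Initial velocity was taken by linear regression over the linear phase of conversion. Values are means ± SEM, n = 3.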

[2] = system: Mus musculus; test: Antiinflammatory activity against FVB mouse assessed as inhibition of zymosan-induced neutrophil infiltration at 15 ug/kg, iv relative to control; format: functional
How it was run: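 Male FVB mice, 6–8 weeks old, given 15 μg kg⁻¹ by intravenous bolus into the tail vein in 100 μL sterile saline, then an intraperitoneal injection of zymosan A (1 mg/1 mL). Peritoneal lavage was collected at 2 h, and total leukocytes, PMNs and monocytes were counted. PMN inhibition is relative to zymosan A plus saline vehicle. Values are means ± SEM, n = 5–10.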

Stability [1] [µM/min] | SMILES | inhibition in vivo at 0.015 mg/kg [2] [%]
0.14 | CCCCC[C@@H](O)/C=C/C=C/c1ccccc1/C=C/[C@@H](O)[C@@H](O)CCCC(=O)OC | 17.3
0.45 | CCCCC[C@@H](O)/C=C/c1cccc(/C=C/[C@@H](O)[C@@H](O)CCCC(=O)OC)c1 | 32
0.19 | CCCCC[C@@H](O)/C=C/c1ccccc1/C=C/[C@@H](O)[C@@H](O)CCCC(=O)OC | 32.2
0.21 | CCCCC[C@@H](O)/C=C/C=C\C=C\C=C\[C@@H](O)[C@@H](O)CCCC(=O)O | –
– | COC(=O)CCC[C@H](O)[C@H](O)/C=C/C=C/C=C\C=C\[C@H](O)COc1ccc(F)cc1 | 40.5
0.04 | CCCCCC/C=C/c1ccccc1/C=C/[C@@H](O)[C@@H](O)CCCC(=O)OC | 23.9
0.09 | CCCCCC(O)c1ccccc1/C=C/[C@@H](O)[C@@H](O)CCCC(=O)OC (mixture of isomers) | 22.3
2.42 | CCCCC[C@H](O)/C=C/C=C\C=C\C=C\[C@@H](O)[C@@H](O)CCCC(=O)O [LIPOXIN A4] | –
